Results published in ChEMBL document CHEMBL3352384, “Synthesis and biological activity of new salicylanilide N,N-disubstituted carbamates and thiocarbamates” (Bioorg Med Chem, 2014).
Converted amounts (≈) assume the structure as drawn.

Tests used:
HepG2 = test: Cytotoxicity against human HepG2 cells assessed as reduction in cell viability after 24 hrs by MTS assay; type: cell-based; conditions: HepG2, 24 h
In short: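 HepG2 hepatocellular carcinoma cells (passage 3–4) were grown in Eagle's MEM with 10% FBS, 1% L-glutamine and non-essential amino acids. Compounds were added from DMSO at eight concentrations in triplicate, with 10% DMSO as the 0% viability control. Viability was read by tetrazolium salt reduction (CellTiter 96 AQueous One). IC50 is the concentration reducing viability to 50% of control.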

[1] = system: Staphylococcus epidermidis; test: Antimicrobial activity against Staphylococcus epidermidis H 6966/08 after 48 hrs by microdilution method; type: functional; conditions: H 6966/08, 48 h
In short: (§1)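 Broth microdilution in Mueller-Hinton broth, compounds dissolved in DMSO, final concentrations 500 to 0.49 µM. Benzylpenicillin and bacitracin were run as comparators. MIC was taken as 95% (IC95) or greater growth reduction versus control. Each determination was done twice.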

[2] = Selectivity index, ratio of IC50 for human HepG2 cells to MIC for Mycobacterium tuberculosis H37Rv; type: toxicity, cell-based; conditions: read-out: Selectivity Index
In short: (§2)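 Selectivity index = HepG2 IC50 / MIC. HepG2 cells (passage 3–4) grown in Eagle's MEM with 10% FBS, L-glutamine and non-essential amino acids. Compounds added from DMSO, eight concentrations in triplicate, tetrazolium-reduction colorimetric read-out.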

Mycobacterium avium [3] = test: Antimycobacterial activity against Isoniazid, rifampicin, ofloxacin and ethambutol-resistant Mycobacterium avium 330/88 assessed as complete growth inhibition after 21 days; type: functional; conditions: 330/88, 504 h
In short: (§3)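 M. tuberculosis 331/88 (H37Rv) inoculum diluted 10-3, M. avium 330/88 diluted 10-5. MIC is the lowest concentration giving complete growth inhibition. Isoniazid and p-aminosalicylic acid as references. Quadruplicate, repeated twice.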

Staphylococcus aureus [4] = test: Antimicrobial activity against methicillin-resistant Staphylococcus aureus H 5996/08 after 48 hrs by microdilution method; type: functional; conditions: H 5996/08, 48 h
In short: (§4)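 Mueller-Hinton broth microdilution; compounds dissolved in DMSO, final concentrations 500 to 0.49 µM. […] Benzylpenicillin and bacitracin as comparators. Each determination done twice.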

Mycobacterium kansasii [5] = test: Antimycobacterial activity against clinical isolate Mycobacterium kansasii 6509/96 assessed as complete growth inhibition after 7 days; type: functional; conditions: 6509/96, 168 h
In short: (§5)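 Dilutions of M. kansasii inoculum were 10-4 for strain 235/80 and 10-5 for clinical isolate 6509/96. MIC was the lowest concentration giving complete growth inhibition, run in quadruplicate and repeated twice.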

Mycobacterium kansasii [6] = test: Antimycobacterial activity against clinical isolate Mycobacterium kansasii 6509/96 assessed as complete growth inhibition after 14 days; type: functional; conditions: 6509/96, 336 h; in short: as §5
[7] = system: Staphylococcus epidermidis; test: Antimicrobial activity against Staphylococcus epidermidis H 6966/08 after 24 hrs by microdilution method; type: functional; conditions: H 6966/08, 24 h; in short: as §1
Mycobacterium kansasii [8] = test: Antimycobacterial activity against Mycobacterium kansasii 235/80 assessed as complete growth inhibition after 7 days; type: functional; conditions: 235/80, 168 h; in short: as §5
Mycobacterium kansasii [9] = test: Antimycobacterial activity against Mycobacterium kansasii 235/80 assessed as complete growth inhibition after 14 days; type: functional; conditions: 235/80, 336 h; in short: as §5
Enterococcus sp. [10] = test: Antimicrobial activity against Enterococcus sp. J 14365/08 after 48 hrs by microdilution method; type: functional; conditions: J 14365/08, 48 h; in short: as §1
[11] = system: Mycobacterium tuberculosis; test: Antimycobacterial activity against Mycobacterium tuberculosis H37Rv 331/88 assessed as complete growth inhibition after 14 days; type: functional; conditions: H37Rv 331/88, 336 h; in short: as §3
Staphylococcus aureus [12] = test: Antimicrobial activity against Staphylococcus aureus CCM 4516/08 after 24 hrs by microdilution method; type: functional; conditions: CCM 4516/08, 24 h; in short: as §4
[13] = Selectivity index, ratio of IC50 for human HepG2 cells to MIC for Trichophyton mentagrophytes 445
[14] = system: Trichophyton mentagrophytes; test: Antimicrobial activity against Trichophyton mentagrophytes 445 after 120 hrs by microdilution method; type: functional; conditions: Trichophyton mentagrophytes, 445, 120 h
In short: (§6)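 Broth microdilution in RPMI 1640 with glutamine, with fluconazole and amphotericin B as references. For filamentous fungi, MIC is expressed as the IC50, i.e. the concentration giving 50% growth reduction versus control. Each determination was done twice.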

Mycobacterium kansasii [15] = test: Antimycobacterial activity against Mycobacterium kansasii 235/80 assessed as complete growth inhibition after 21 days; type: functional; conditions: 235/80, 504 h; in short: as §5
[16] = system: Mycobacterium tuberculosis; test: Antimycobacterial activity against Mycobacterium tuberculosis H37Rv 331/88 assessed as complete growth inhibition after 21 days; type: functional; conditions: H37Rv 331/88, 504 h; in short: as §3
[17] = Selectivity index, ratio of IC50 for human HepG2 cells to MIC for methicillin-resistant Staphylococcus aureus H 5996/08
In short: as §2, with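 “read-out. IC50 is the concentration reducing viability to 50% of control; 10% DMSO as 0% viability.” for “read-out.”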

[18] = system: Trichophyton mentagrophytes; test: Antimicrobial activity against Trichophyton mentagrophytes 445 after 72 hrs by microdilution method; type: functional; conditions: Trichophyton mentagrophytes, 445, 72 h; in short: as §6
[19] = Inhibition of Mycobacterium tuberculosis H37Rv isocitrate lyase assessed as glyoxylate phenyl hydrazone formation at 10 uM
Enterococcus sp. [20] = test: Antimicrobial activity against Enterococcus sp. J 14365/08 after 24 hrs by microdilution method; type: functional; conditions: J 14365/08, 24 h; in short: as §1
Staphylococcus aureus [21] = test: Antimicrobial activity against Staphylococcus aureus CCM 4516/08 after 48 hrs by microdilution method; type: functional; conditions: CCM 4516/08, 48 h; in short: as §4
Staphylococcus aureus [22] = test: Antimicrobial activity against methicillin-resistant Staphylococcus aureus H 5996/08 after 24 hrs by microdilution method; type: functional; conditions: H 5996/08, 24 h; in short: as §4
Mycobacterium avium [23] = test: Antimycobacterial activity against Isoniazid, rifampicin, ofloxacin and ethambutol-resistant Mycobacterium avium 330/88 assessed as complete growth inhibition after 14 days; type: functional; conditions: 330/88, 336 h; in short: as §3
[24] = Selectivity index, ratio of IC50 for human HepG2 cells to MIC for atypical mycobacteria
In short: as §2, with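 “read-out. IC50 is the concentration reducing viability to 50% of control; 10% DMSO as 0% viability.” for “read-out.”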

Mycobacterium kansasii [25] = test: Antimycobacterial activity against clinical isolate Mycobacterium kansasii 6509/96 assessed as complete growth inhibition after 21 days; type: functional; conditions: 6509/96, 504 h; in short: as §5
in vitro = conditions: human, HepG2 cells

Row | SMILES | IC50 (HepG2) | MIC [1] | selectivity ratio [2] | MIC (Mycobacterium avium [3]) | MIC (Staphylococcus aureus [4]) | MIC (Mycobacterium kansasii [5]) | MIC (Mycobacterium kansasii [6]) | MIC [7] | MIC (Mycobacterium kansasii [8]) | MIC (Mycobacterium kansasii [9]) | MIC (Enterococcus sp. [10]) | MIC [11] | MIC (Staphylococcus aureus [12]) | Selectivity Index [13] | MIC [14] | MIC (Mycobacterium kansasii [15]) | MIC [16] | inhibition [19] | MIC (Mycobacterium avium [23]) | MIC (Mycobacterium kansasii [25]) | other results
1 | CN(C)C(=S)Oc1ccc(Cl)cc1C(=O)Nc1ccc(F)cc1 | 117 µM | 31.2 µM (≈ 11 µg/mL) | 7.3 | 32 µM (≈ 11.3 µg/mL) | 31.2 µM (≈ 11 µg/mL) | 16 µM (≈ 5.65 µg/mL) | 32 µM (≈ 11.3 µg/mL) | 31.2 µM (≈ 11 µg/mL) | 16 µM (≈ 5.65 µg/mL) | 32 µM (≈ 11.3 µg/mL) | > 500 µM | 8 µM (≈ 2.82 µg/mL) | 15.6 µM (≈ 5.51 µg/mL) | 15 | 7.81 µM (≈ 2.76 µg/mL) | 32 µM (≈ 11.3 µg/mL) | 16 µM (≈ 5.65 µg/mL) | 7% | 32 µM (≈ 11.3 µg/mL) | 32 µM (≈ 11.3 µg/mL) | Selectivity Index [17]: 3.7; MIC [18]: 7.81 µM (≈ 2.76 µg/mL); MIC (Enterococcus sp. [20]): > 500 µM; MIC (Staphylococcus aureus [21]): 31.2 µM (≈ 11 µg/mL); MIC (Staphylococcus aureus [22]): 31.2 µM (≈ 11 µg/mL); Selectivity Index [24]: 3.7
2 | CN(C)C(=O)Oc1ccc(Cl)cc1C(=O)Nc1ccc(Cl)cc1 | 189 µM | 125 µM (≈ 44.2 µg/mL) | 11.8 | 62.5 µM (≈ 22.1 µg/mL) | 125 µM (≈ 44.2 µg/mL) | 62.5 µM (≈ 22.1 µg/mL) | 125 µM (≈ 44.2 µg/mL) | 125 µM (≈ 44.2 µg/mL) | 62.5 µM (≈ 22.1 µg/mL) | 62.5 µM (≈ 22.1 µg/mL) | > 125 µM | 16 µM (≈ 5.65 µg/mL) | 62.5 µM (≈ 22.1 µg/mL) | 6 | 31.2 µM (≈ 11 µg/mL) | 62.5 µM (≈ 22.1 µg/mL) | 16 µM (≈ 5.65 µg/mL) | 6% | 62.5 µM (≈ 22.1 µg/mL) | 125 µM (≈ 44.2 µg/mL) | Selectivity Index [17]: 1.5; MIC [18]: 31.2 µM (≈ 11 µg/mL); MIC (Enterococcus sp. [20]): 125 µM (≈ 44.2 µg/mL); MIC (Staphylococcus aureus [21]): 125 µM (≈ 44.2 µg/mL); MIC (Staphylococcus aureus [22]): 62.5 µM (≈ 22.1 µg/mL); Selectivity Index [24]: 1.5
3 | CN(C)C(=O)Oc1ccc(Cl)cc1C(=O)Nc1ccc(F)cc1 | 444 µM | > 125 µM | 14 | 125 µM (≈ 42.1 µg/mL) | > 125 µM | 62.5 µM (≈ 21 µg/mL) | 125 µM (≈ 42.1 µg/mL) | > 125 µM | 62.5 µM (≈ 21 µg/mL) | 125 µM (≈ 42.1 µg/mL) | > 125 µM | 32 µM (≈ 10.8 µg/mL) | 125 µM (≈ 42.1 µg/mL) | 3.6 | 125 µM (≈ 42.1 µg/mL) | 125 µM (≈ 42.1 µg/mL) | 32 µM (≈ 10.8 µg/mL) | 8% | 125 µM (≈ 42.1 µg/mL) | 125 µM (≈ 42.1 µg/mL) | Selectivity Index [17]: <=3.6; MIC [18]: 125 µM (≈ 42.1 µg/mL); MIC (Enterococcus sp. [20]): 125 µM (≈ 42.1 µg/mL); MIC (Staphylococcus aureus [21]): > 125 µM; MIC (Staphylococcus aureus [22]): > 125 µM; Selectivity Index [24]: 3.6
4 | NNC(=O)c1ccncc1 [ISONIAZID] | > 250 µM | – | > 250 | > 250 µM | – | 2 µM (≈ 0.274 µg/mL) | 4 µM (≈ 0.549 µg/mL) | – | > 250 µM | > 250 µM | – | 0.5 µM (≈ 0.0686 µg/mL) | – | – | – | > 250 µM | 1 µM (≈ 0.137 µg/mL) | 0% | > 250 µM | 4 µM (≈ 0.549 µg/mL) | selectivity ratio (in vitro): ≥ 31.3
5 | CN(C)C(=S)Oc1ccc(Cl)cc1C(=O)Nc1ccc(Br)cc1 | 85.6 µM | 0.49 µM (≈ 0.203 µg/mL) | 10.7 | 16 µM (≈ 6.62 µg/mL) | 0.49 µM (≈ 0.203 µg/mL) | 16 µM (≈ 6.62 µg/mL) | 32 µM (≈ 13.2 µg/mL) | 0.49 µM (≈ 0.203 µg/mL) | 16 µM (≈ 6.62 µg/mL) | 16 µM (≈ 6.62 µg/mL) | > 500 µM | 8 µM (≈ 3.31 µg/mL) | 0.49 µM (≈ 0.203 µg/mL) | 843.9 | 1.95 µM (≈ 0.807 µg/mL) | 16 µM (≈ 6.62 µg/mL) | 8 µM (≈ 3.31 µg/mL) | 11% | 16 µM (≈ 6.62 µg/mL) | 32 µM (≈ 13.2 µg/mL) | Selectivity Index [17]: 174.8; MIC [18]: 1.95 µM (≈ 0.807 µg/mL); MIC (Enterococcus sp. [20]): > 500 µM; MIC (Staphylococcus aureus [21]): 0.49 µM (≈ 0.203 µg/mL); MIC (Staphylococcus aureus [22]): 0.49 µM (≈ 0.203 µg/mL); Selectivity Index [24]: 2.7
